We go through 8 molecules from ChEMBL document CHEMBL3352033, “Jatrophanes from Euphorbia squamosa as potent inhibitors of Candida albicans multidrug transporters” (J Nat Prod, 2014).

Activity calls are given as the source filed them. No cut-off for these calls is given here.

In experiment [1] the test system is Saccharomyces cerevisiae. In words: Growth inhibition of Saccharomyces cerevisiae AD1-8u(-) overexpressing CaCdr1p assessed as FIC of compound by checkerboard method. The experiment is classed as functional. Put shortly: (§1)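 Checkerboard per CLSI: yeast cells (10^4) in 96-well format with fluconazole 0.15−800 μM crossed with inhibitor 0.15−80 μM, grown 48 h at 30 °C in YEPD; growth read by optical density. FIC for FLC = IC50 of FLC in combination/IC50 alone; FIC for inhibitor likewise; FICI from both. Means ± SD of three independent experiments.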

The subject of experiment [2] is Saccharomyces cerevisiae. In words: Growth inhibition of Saccharomyces cerevisiae AD1-8u(-) assessed as FIC index by checkerboard method. The experiment is classed as functional. Put shortly: as §1
Experiment [3] has as its system Saccharomyces cerevisiae. Put plainly: Growth inhibition of Saccharomyces cerevisiae AD1-8u(-) overexpressing CaCdr1p assessed as FIC index by checkerboard method. The experiment is classed as functional. Put shortly: as §1
Experiment [4] has as its system Saccharomyces cerevisiae. Put plainly: Growth inhibition of Saccharomyces cerevisiae AD1-8u(-) overexpressing CaCdr1p assessed as FIC of fluconazole by checkerboard method. Format: functional. Put shortly:
as §1

In experiment [5] the test system is Saccharomyces cerevisiae. Put plainly: Toxicity against Saccharomyces cerevisiae AD1-8u(-) overexpressing CaCdr1p. Format: organism-based. Put shortly:
(§2)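 Yeast cells (10^4) seeded with inhibitor 0.15−80 μM or none, grown 48 h at 30 °C in YEPD; optical density measured. Growth without inhibitor set as 100%, and the concentration giving 50% growth taken as IC50. Means ± SD of three independent experiments, duplicate samples.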

The test system of experiment [6] is Saccharomyces cerevisiae. Put plainly: Toxicity against Saccharomyces cerevisiae AD1-8u(-) overexpressing CaMdr1p. Format: organism-based. Put shortly:
as §2

For experiment [7], the system named is Saccharomyces cerevisiae. Put plainly: Resistance index, ratio of IC50 for Saccharomyces cerevisiae AD1-8u(-) overexpressing CaCdr1p to IC50 for Saccharomyces cerevisiae AD1-8u(-). Format: functional. Put shortly: (§3)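 RI computed as the IC50 for the AD-CDR1 or AD-MDR1 strain divided by that for control strain AD1-8u−. Each IC50 comes from optical density after 48 h growth at 30 °C of 10^4 cells with inhibitor at 0.15−80 μM, 50% growth versus untreated. Means ± SD of three independent experiments.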

For experiment [8], the system named is Saccharomyces cerevisiae. Put plainly: Growth inhibition of Saccharomyces cerevisiae AD1-8u(-) assessed as FIC of compound by checkerboard method. The experiment is classed as functional. The gist of the method: as §1
In experiment [9] the test system is Saccharomyces cerevisiae. In words: Resistance index, ratio of IC50 for Saccharomyces cerevisiae AD1-8u(-) overexpressing CaMdr1p to IC50 for Saccharomyces cerevisiae AD1-8u(-). The experiment is classed as functional. The gist of the method: as §3
For experiment [10], the system named is Saccharomyces cerevisiae. Put plainly: Growth inhibition of Saccharomyces cerevisiae AD1-8u(-) assessed as FIC of fluconazole by checkerboard method. The experiment is classed as functional. Put shortly:
as §1

The test system of experiment [11] is Saccharomyces cerevisiae. In words: Growth inhibition of Saccharomyces cerevisiae AD1-8u(-) overexpressing CaMdr1p assessed as FIC of fluconazole by checkerboard method. Format: functional. Put shortly: as §1
Experiment [12] relates to Saccharomyces cerevisiae. In words: Growth inhibition of Saccharomyces cerevisiae AD1-8u(-) overexpressing CaMdr1p assessed as FIC index by checkerboard method. The experiment is classed as functional. Put shortly:
as §1

Experiment [13] deals with Saccharomyces cerevisiae. Put plainly: Growth inhibition of Saccharomyces cerevisiae AD1-8u(-) overexpressing CaMdr1p assessed as FIC of compound by checkerboard method. Format: functional. Put shortly: as §1
Experiment [14] concerns Candida albicans. In words: Inhibition of Candida albicans CaCdr1p-mediated drug efflux overexpressed in Saccharomyces cerevisiae assessed as nile red accumulation after 30 mins by flow cytometry. The gist of the method: (§4)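 Host is S. cerevisiae AD1-8u− deleted for its own multidrug transporters, carrying the C. albicans transporter ORF integrated at the PDR5 locus (AD-CDR1 or AD-MDR1). Cells are grown in YEPD at 30 °C from OD600 0.1 to 0.25, then resuspended as a 5% suspension in YEPD diluted 1:2 with water. NR is 7 μM final with inhibitor at 70 μM, 30 min at 30 °C. Read-out is flow cytometry of 10 000 cells. Three independent experiments.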
(In general: A flow cytometer gives signals particle by particle.)

Experiment [15] concerns Saccharomyces cerevisiae. Put plainly: Toxicity against Saccharomyces cerevisiae AD1-8u(-). Format: organism-based. Put shortly: as §2
In experiment [16] the test system is Candida albicans. In words: Inhibition of Candida albicans CaMdr1p-mediated drug efflux overexpressed in Saccharomyces cerevisiae assessed as nile red accumulation after 30 mins by flow cytometry. The gist of the method:
as §4

By IC50 is commonly meant the midpoint of a concentration-inhibition curve. A high value points to lower potency. For orientation: inhibition means the relative decrease from the control value, in per cent. For the molecule `C=C1CC(OC(C)=O)C(=O)C(C)(C)/C=C/[C@H](C)[C@@H](OC(C)=O)[C@@]2(OC(C)=O)C[C@@H](C)[C@H](OC(=O)c3ccccc3)[C@@H]2[C@H]1OC(C)=O` (some centres not stated), the FIC50 was 0.02 in experiment [1]; 0.04 in experiment [4]; 0.07 in experiment [8]; 1.2 in experiment [10]; 1 in [11]; 0.02 in experiment [13]. In addition, the “fractional inhibitory concentration index (FICI)” value in experiment [2] was 1.27; in experiment [3], 0.06; in [12] it was 1.02. Besides, the IC50 in experiment [5] is 31.7 µM; in experiment [6] it was 25 µM; in experiment [15], 2.3 µM. Besides, the “Ratio IC50” value was determined as 13.8 in experiment [7] and 10.9 in experiment [9]. Besides, the inhibition result in [14] was “Active”.
As for `CC(=O)O[C@@H]1[C@@H](OC(C)=O)C(C)(C)/C=C/[C@H](C)C(=O)[C@@]2(OC(C)=O)C[C@@H](C)[C@H](OC(=O)c3ccccc3)/C2=C/[C@](C)(O)[C@@H]1OC(C)=O`, the FIC50 in experiment [1] was 0.01; in [4] it was 0.02; in [8], 0.07; in experiment [10], 1.2; in experiment [11], 0.5; in experiment [13] it was 0.02. Further, the “fractional inhibitory concentration index (FICI)” value amounted to 1.27 in experiment [2], 0.03 in experiment [3] and 0.52 in experiment [12]. The 50% inhibitory concentration (IC50) in [5] was found to be 26.7 µM; in experiment [6], 28.3 µM; in experiment [15] it was 2.3 µM. Further, the “Ratio IC50” value in experiment [7] stood at 11.6; in [9], 12.3. The inhibition in experiment [14] stood at 88%. The inhibition result in [16] is “Active”.
With `C=C1CCC(=O)C(C)(C)/C=C/[C@H](C)C(=O)[C@@]2(OC(C)=O)C[C@H](C)[C@H](OC(=O)c3ccccc3)[C@@H]2[C@H]1OC(C)=O`, the inhibition entry in experiment [14] and in [16] was “Active” in each case.
In the case of `CC(=O)O[C@@H]1[C@@H](O)[C@@H](OC(C)=O)/C(C)=C/[C@H]2[C@@H](OC(=O)c3ccccc3)[C@H](C)C[C@]2(OC(C)=O)[C@H](OC(C)=O)[C@@H](C)/C=C/C1(C)C`, the FIC50 came out at 0.34 in experiment [1]; 0.08 in experiment [4]; 0.07 in experiment [8]; 1.2 in [10]; 1 in [11]; 0.36 in [13]. The “fractional inhibitory concentration index (FICI)” value in experiment [2] is given as 1.27; in experiment [3] it was 0.42; in [12], 1.36. For the same molecule, the results for the IC50 in experiment [5], in [6] and in experiment [15] were 3.7 µM, 3.5 µM and 2.3 µM, respectively. Also, the “Ratio IC50” value in [7] is recorded as 1.6; in experiment [9], 1.5. In addition, in experiment [14], the inhibition result is “Active”.
Take `C=C1[C@H](OC(C)=O)[C@@H](OC(C)=O)[C@@H](OC(C)=O)C(C)(C)/C=C/[C@H](C)C(=O)[C@@]2(OC(C)=O)C[C@H](C)[C@H](OC(C)=O)[C@@H]2[C@H]1OC(=O)c1ccccc1`: the inhibition result in [14] is “inactive”.
Same read-out and setting: the result for `CC(=O)O[C@@H]1[C@H](C)/C=C/C(C)(C)C(=O)C[C@@H](OC(=O)c2ccccc2)/C(C)=C/[C@H]2[C@@H](OC(=O)c3ccccc3)[C@H](C)C[C@]12OC(C)=O` reads “inactive”.
Still for that read-out and setting: the same measure for `CC(=O)O[C@@H]1[C@@H](OC(C)=O)C(C)(C)/C=C/[C@H](C)[C@@H](OC(C)=O)[C@@]2(OC(C)=O)C[C@@H](C)[C@H](OC(=O)c3ccccc3)/C2=C\[C@](C)(O)[C@@H]1O`: “inactive”; for `C=C1[C@H](OC(=O)c2ccccc2)[C@H]2[C@@H](OC(C)=O)[C@@H](C)C[C@]2(OC(C)=O)C(=O)[C@@H](C)/C=C/C(C)(C)C(=O)[C@H](OC(C)=O)[C@H]1OC(C)=O`: “inactive”.
